# Data published in ChEMBL document CHEMBL1129560, “Nucleoside conjugates. 15. Synthesis and biological activity of anti-HIV nucleoside conjugates of ether and thioether phospholipids” (J Med Chem, 1996).
# Tests used:
# CCRF-CEM [1] = assay: Effective concentration against HIV-1-infected CEM cells in mice administered intraperitoneally; assay type: functional, cell-based; conditions: Homo sapiens, in the assay text read “in vitro” for “in mice administered intraperitoneally”
# Method in brief: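 Conjugates were given as micellar suspensions made by sonication, in HIV-1-infected CEM cells. EC50 is the concentration protecting infected cells by 50%. IC50 is the concentration reducing viable cell number by 50%.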
# CCRF-CEM [2] = assay: Ability to reduce viable cell number on HIV-1-infected CEM cells in vitro; conditions: Homo sapiens
# [3] = Time taken to decrease plasma concentration to half of its initial concentration after ip administration; assay type: ADME, organism-based
# Method in brief: (§1)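 Female NIH-Swiss mice (25–30 g) received one dose of micellar conjugate ip at 394 mg/kg (equivalent to 100 mg/kg parent nucleoside), or the parent at 100 mg/kg ip. An iv arm gave 205 mg/kg conjugate or 50 mg/kg parent. Three mice were taken per time point up to 24 h. Serum nucleoside was measured by HPLC-UV at 260 nm. Analysis was noncompartmental, with t1/2 = 0.693/λz.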
# [4] = Pharmacokinetic parameter AUC in mice following a single dose intraperitoneal administration of the compound; conditions: mouse, in vivo, ip
# [5] = Time taken to decrease plasma concentration to half of its initial concentration after intraperitoneal administration; assay type: ADME, organism-based; conditions: ip; method in brief: as §1
# [6] = Time taken to decrease plasma concentration to half of its initial concentration after iv administration; assay type: ADME, organism-based
Compound,EC50 (CCRF-CEM [1]) [µM],IC50 (CCRF-CEM [2]) [µM],half-life [3] [h],AUC [4] [ng·h/mL],half-life [5] [h],half-life [6] [h]
CCCCCCCCCCCCCCCC(=O)OC(COCCCCCCCCCCCCCC)COP(=O)(O)OP(=O)(O)OC[C@H]1O[C@@H](n2cc(C)c(=O)[nH]c2=O)C[C@@H]1N=[N+]=[N-] (some centres not stated),57,14000,,,,
Cc1cn([C@H]2C[C@H](N=[N+]=[N-])[C@@H](CO)O2)c(=O)[nH]c1=O [ZIDOVUDINE],0.186,191,0.28,175000,,
CCCCCCCCCCCCCCCCCCSCC(COP(=O)([O-])OP(=O)([O-])OC[C@H]1O[C@@H](n2cc(C)c(=O)[nH]c2=O)C[C@@H]1N=[N+]=[N-])OC(=O)CCCCCCCCCCCCCCC.[Na+].[Na+] (some centres not stated),< 0.58,120,,25800,5.69,
CCCCCCCCCCCCCCCCCCSCC(COP(=O)([O-])OP(=O)([O-])OC[C@H]1O[C@@H](n2ccc(=O)[nH]c2=O)C[C@@H]1N=[N+]=[N-])OC(=O)CCCCCCCCCCCCCCC.[Na+].[Na+] (some centres not stated),17,380,,,,6.5
CCCCCCCCCCCCCCCCCCSCC(COP(=O)(O)OP(=O)(O)OC[C@@H]1CC[C@H](n2ccc(N)nc2=O)O1)OC(=O)CCCCCCCCCCCCCCC (some centres not stated),130,2800,,,,
[N-]=[N+]=N[C@H]1C[C@H](n2ccc(=O)[nH]c2=O)O[C@@H]1CO [NAVURIDINE],,,,42300,,0.89
